Bioassay records from PubChem BioAssay.
Compounds with a hit are over-represented: about 4.6% of the library has one in this group of screens.
Wee1 degr inh: blocks degradation of human Wee1 kinase; actives 1.2% (n = 220,000); P30291; HeLa Luc-Wee1K328M stability, luciferase luminescence; 100% = proteasome inhibitor MG132 effect; reporter increase, % at 5 µM;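 active = activation above the mean of all tested compounds plus 3 SD, set per screening run, cut at about 8.8% in these data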;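 also: cells exposed to compound for 20 h before luminescence read; 0% = DMSO alone and 100% = MG132 at 30 µM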
p97 ATPase inh: human p97 ATPase inhibition; P55072; recombinant p97 ATPase, Kinase-Glo ATP luminescence, 3 h; inhibition, % at 8 µM; actives 0.42% (n = 220,000); AID 1481; in the data active = inhibition above about 15%;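 also: 0% = DMSO vehicle and 100% = wells lacking enzyme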
Target sequence (P55072 whole entry, looked up): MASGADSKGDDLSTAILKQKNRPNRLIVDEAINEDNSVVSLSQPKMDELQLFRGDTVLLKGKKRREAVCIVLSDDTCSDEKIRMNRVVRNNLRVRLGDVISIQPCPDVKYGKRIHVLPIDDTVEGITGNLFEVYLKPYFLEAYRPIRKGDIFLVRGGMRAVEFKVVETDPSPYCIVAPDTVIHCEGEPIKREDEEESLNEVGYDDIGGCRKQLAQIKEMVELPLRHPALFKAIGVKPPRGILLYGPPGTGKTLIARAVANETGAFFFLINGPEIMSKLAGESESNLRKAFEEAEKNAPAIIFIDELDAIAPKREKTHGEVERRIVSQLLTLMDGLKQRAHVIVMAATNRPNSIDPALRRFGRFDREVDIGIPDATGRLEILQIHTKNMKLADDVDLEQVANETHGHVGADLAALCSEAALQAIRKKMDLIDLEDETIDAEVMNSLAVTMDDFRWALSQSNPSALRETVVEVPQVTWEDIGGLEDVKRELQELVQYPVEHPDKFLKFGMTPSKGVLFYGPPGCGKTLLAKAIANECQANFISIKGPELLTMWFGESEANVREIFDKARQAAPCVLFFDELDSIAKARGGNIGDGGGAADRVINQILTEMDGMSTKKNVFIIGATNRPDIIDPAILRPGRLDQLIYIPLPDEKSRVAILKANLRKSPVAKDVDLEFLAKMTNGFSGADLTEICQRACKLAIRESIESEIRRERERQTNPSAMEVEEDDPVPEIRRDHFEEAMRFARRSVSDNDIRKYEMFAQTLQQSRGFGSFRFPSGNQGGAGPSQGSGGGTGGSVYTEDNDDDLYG
NF-kB expr up: NF-kB expression increase, human neuronal cells | fold change at 12.5 µM | actives 1.6% (n = 190,000) | AID 1239 | NF-kB reporter expression; stronger effect = higher value; in the data active = fold change above about 3.3
MDM2 E3 inh: inhibitors of human Mdm2 E3 ubiquitin ligase. Q00987. cell-based MDM2 ubiquitination luciferase reporter, 2 h; 0 = plate control, 100 = twice control, blank-subtracted. signal enhancement, % at 5 µM. actives 0.11% (n = 210,000). AID 1230;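 active = signal enhancement of 30% or more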;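 also: luminescence tracks abundance of the self-degrading MDM2-luciferase fusion protein; higher signal means inhibition of MDM2 E3 ligase activity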
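Buffer or medium: Cells held in DMEM | Assay system: Stable mammalian line carrying autodegrading MDM2–luciferase fusion reporter | Quantity: 2000 cells/well | Times: 4 h settle plus 2 h compound, 37 °C | Doses: One concentration, 5 µM, with 0.2% DMSO | Technique: Luminescence with SteadyLite reagent, 15 min at room temperature | Benchmarks: Plate controls and plate blanks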
STAT1 activator: STAT1 signaling activation; NIH 3T3 STAT1-luciferase reporter, IFN-gamma, luminescence; 100% = IFN-gamma alone, no compound; actives 2.6% (n = 200,000); activation (% of control), % at 5.5 µM;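 active = activation above the screen-wide mean activation plus 3 SD, cut at about 130% in these data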;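 also: raw ratio to IFN-gamma control signal so 100% means no change and 0% no light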
APP 5'UTR act: activates APP 5'UTR luciferase reporter. actives 1% (n = 190,000). activation, % at 2 µM. SH-SY5Y APP 5'UTR luciferase reporter, luminescence; zero percent = DMSO vehicle wells;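 active = activation above a set limit, based on mean plus 3 SD of controls, cut at about 140% in these data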
An asterisk follows results filed as active; nt = no result shown.

SMILES	Wee1 degr inh	p97 ATPase inh	NF-kB expr up	MDM2 E3 inh	STAT1 activator	APP 5'UTR act
O=C(Nc1ccc2c(c1)OCO2)c1ccncc1	-1	-2	1.5	-1	106	11
Nc1ccccc1-c1nc2ccccc2s1	1	2	2.4	-4	144*	119
Cc1cc(C(=O)N/N=C/c2cc(Br)ccc2OC(=O)c2ccccc2)n[nH]1	1	6	0.62	-7	93	-35
CCCCc1ccc(Nc2ncccc2C#N)cc1	9	3	2.4	-13	138*	105
CC1=NN(c2ccccc2)C(=O)/C1=C\c1c(C)[nH]n(-c2ccccc2)c1=O	16*	-1	0.86	-1	100	-9
Clc1ccc(Br)cc1-c1nc(-c2ccncc2)no1	-3	4	1.2	nt	137*	4
Cc1cccn2cc(-c3cccc(NC(=O)c4cccs4)c3)nc12	2	10	1.1	-12	131*	31
COc1ccc(NC(=O)Nc2ccc(N(C)C)cc2)cc1	4	-3	1.6	-9	137*	94
CC(C)NS(=O)(=O)c1ccc(OCC(=O)Nc2ccc(F)cc2)cc1	1	-1	1.2	-18	99	6
Cc1ccccc1OCC(=O)N/N=C/c1cn(C)c2ccccc12	1	-3	nt	-1	nt	nt
O=C(c1cc(COc2ccc(F)cc2Cl)on1)N1CCC(c2ccncc2)CC1	7	-2	1.1	9	85	-7
COCc1cc(C)nc(SCc2nc3ccccc3c(=O)[nH]2)c1C#N	-1	6	1.3	nt	112	8
CC(=O)c1sc(NC(=O)c2ccccc2F)nc1C	3	-15	3.5*	-38	122	116
COc1ccc2cc(-c3cc(C(=O)O)c4ccccc4n3)ccc2c1	1	-9	6.3*	-95	36	84
Cc1cc(C(=O)O)ccc1N/C=C1\CCCC(C)C1=O (stereo not drawn)	-2	3	4*	-50	150*	149*
Cc1ccc(Cn2ccc(NC(=O)c3cc(-c4ccc(F)cc4)on3)n2)cc1	-1	1	1.1	-19	99	-17
Oc1ccccc1/C=N/Nc1cccc2cccnc12	1	2	12*	-35	90	89
COCCCNC(=S)NCCNc1nc2c(C)c(C)ccc2cc1C#N	-3	1	1.2	-4	97	12
CCn1c(C2CCN(Cc3ccccc3)CC2)n[nH]c1=S	-2	4	1	-8	99	154*
Cc1ccc(N2CN=C(c3ccccc3)NC2=S)cc1	2	-4	2.3	-3	130*	77
CCOC(=O)c1c(NC(=O)CN2CCCc3ccccc32)sc(C)c1CC	2	8	0.91	nt	101	1
O=C(NCCn1ccc2ccccc21)c1ccc2c(c1)OCO2	2	-5	5.7*	-15	139*	150*
CN1CCN(Cc2cc(COCc3ccccc3)c3cccnc3c2O)CC1	-4	4	5.3*	-1	107	-72
Cc1cc(C)n(-c2nnc(C)n2/N=C/c2ccccc2O)n1	9.3*	1	1.1	-20	107	8
O=C(Nc1ccc(N2CCOCC2)c(Cl)c1)c1cccnc1Cl	1	5	1.1	1	106	-4
SMILES	Wee1 degr inh	p97 ATPase inh	NF-kB expr up	MDM2 E3 inh	STAT1 activator	APP 5'UTR act
CCc1nnc(N2C(=O)c3ccc(Oc4ccc([N+](=O)[O-])cc4)cc3C2=O)s1	3	7	1.1	-11	97	24
N#Cc1cccnc1N1CCN(C(=O)c2ccco2)CC1	-3	5	nt	0	nt	nt
Cc1ccc2c(Cl)c(C(=O)Nc3cccnc3)sc2c1	1	-7	2.8	-16	122	169*
O=C(Nc1ccc([N+](=O)[O-])cn1)c1ccc2c(c1)OCO2	1	2	2.5	-18	135*	74
O=C(CSc1ccc(-c2nc3ccccc3[nH]2)cn1)Nc1ccc(S(=O)(=O)N2CCCC2)cc1	-2	6	1	-4	102	-5
Cc1cc(C)nc(NS(=O)(=O)c2ccc(NC(=O)c3ccc4c(c3)OCCO4)cc2)n1	-2	3	0.95	-10	101	24
